Test results from ChEMBL document CHEMBL4316609, “Chemical synthesis and functional characterization of a new class of ceramide analogues as anti-cancer agents” (Bioorg Med Chem, 2019).
Activity calls are given as the source filed them. The calls are words filed in the database; no cut-off is given here.

What was measured:
[1] = test system: A-431; test: Cytotoxicity against human A431 cells measured after 48 hrs by MTT assay; type: functional, cell-based; conditions: A-431, 48 h
Method in brief: (§1)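 Seeded at 7x10^3 cells/well and allowed 24 h to attach. Compounds added at final 0 to 200 μM and incubated 48 h. Viability read by MTT. IC50 taken as the concentration giving 50% growth inhibition; mean ± SD, N = 4.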

[2] = test system: HeLa; test: Potentiation of TRAIL-induced cytotoxicity against human HeLa cells assessed as reduction in cell growth at cytotoxic IC50 measured after 48 hrs by MTT assay; type: functional, cell-based
Method in brief: (§2)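 Viability read by MTT. Growth inhibition calculated as OD570 of untreated minus OD570 of treated cells; mean and SD.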

[3] = Cytotoxicity against human SA cells measured after 48 hrs by MTT assay; type: functional, cell-based; conditions: +SA cell; method in brief: as §1
[4] = test system: MCF7; test: Cytotoxicity against human MCF7 cells measured after 48 hrs by MTT assay; type: functional, cell-based; conditions: MCF7, 48 h; method in brief: as §1
[5] = test system: HepG2; test: Potentiation of TRAIL-induced cytotoxicity against human HepG2 cells assessed as reduction in cell growth at cytotoxic IC50 measured after 48 hrs by MTT assay; type: functional, cell-based; method in brief: as §2
[6] = test system: SW-620; test: Potentiation of TRAIL-induced cytotoxicity against human SW620 cells assessed as reduction in cell growth at cytotoxic IC50 measured after 48 hrs by MTT assay; type: functional, cell-based; method in brief: as §2
[7] = test system: LS-411N; test: Potentiation of TRAIL-induced cytotoxicity against human LS411N cells assessed as reduction in cell growth at cytotoxic IC50 measured after 48 hrs by MTT assay; type: functional, cell-based; method in brief: as §2
[8] = test system: MCF7; test: Potentiation of TRAIL-induced cytotoxicity against human MCF7 cells assessed as reduction in cell growth at cytotoxic IC50 measured after 48 hrs by MTT assay; type: functional, cell-based; method in brief: as §2
[9] = test system: SiHa; test: Cytotoxicity against human SiHa cells measured after 48 hrs by MTT assay; type: functional, cell-based; method in brief: as §1
[10] = test system: SW-620; test: Induction of apoptosis in human SW620 cells assessed as XIAP protein level at 15 uM measured after 48 hrs by Western blot analysis relative to beta-actin (reference value: 1); type: functional
[11] = test system: SW-620; test: Antitumor activity against human SW620 cells xenografted in athymic mouse assessed as suppression of tumor growth at 100 mg/kg administered as injection every other day for 15 days measured during compound dosing; type: functional, organism-based
Method in brief: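 SW620 colon carcinoma cells (3x10^6 per mouse) implanted subcutaneously in athymic mice. Randomised at 60-80 mm³ tumour size, n=6 per group. Dosed 100 mg/kg on alternate days for 15 days. Vehicle control received 200 μL 1% polyoxyethylated castor oil. Tumour measured in three diameters with a caliper to give volume.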

[12] = test system: SW-620; test: Toxicity in athymic mouse xenografted with human SW620 cells assessed as serum creatine kinase level at 100 mg/kg administered as injection every other day for 15 days measured post last dose by ELISA (reference value: 1.94 +/- 1.04 U/L); conditions: in vivo, 360 h
[13] = test system: SW-620; test: Induction of apoptosis in human SW620 cells assessed as XIAP protein level at 20 uM measured after 48 hrs by Western blot analysis relative to beta-actin (reference value: 1); type: functional
[14] = test system: SW-620; test: Induction of apoptosis in human SW620 cells assessed as morphological changes by measuring appearance of shining cells at cytotoxic IC50 measured after 8 to 24 hrs by Hoechst 33342 staining based fluorescence microscopic analysis; type: functional, cell-based
[15] = test system: SW-620; test: Induction of apoptosis in human SW620 cells assessed as Bcl-xl protein level at 10 uM measured after 48 hrs by Western blot analysis relative to beta-actin (reference value: 1); type: functional
[16] = test system: SW-620; test: Induction of apoptosis in human SW620 cells assessed as XIAP protein level at 10 uM measured after 48 hrs by Western blot analysis relative to beta-actin (reference value: 1); type: functional
[17] = test system: SW-620; test: Cytotoxicity against human SW620 cells measured after 48 hrs by MTT assay; type: functional, cell-based; conditions: SW-620, 48 h; method in brief: as §1
[18] = test system: SW-620; test: Induction of apoptosis in human SW620 cells assessed as Bcl-xl protein level at 15 uM measured after 48 hrs by Western blot analysis relative to beta-actin (reference value: 1); type: functional
[19] = test system: SW-620; test: Induction of apoptosis in human SW620 cells assessed as Bcl-xl protein level at 20 uM measured after 48 hrs by Western blot analysis relative to beta-actin (reference value: 1); type: functional
[20] = test system: HepG2; test: Cytotoxicity against human HepG2 cells measured after 48 hrs by MTT assay; type: functional, cell-based; conditions: HepG2, 48 h; method in brief: as §1

| SMILES | IC50 [1] | Activity [2] | IC50 [3] | IC50 [4] | Activity [5] | Activity [6] | Activity [7] | Activity [8] | IC50 [9] | fold change (FC) [10] | Activity [11] | Activity [12] | fold change (FC) [13] | Activity [14] | fold change (FC) [15] | fold change (FC) [16] | IC50 [17] | fold change (FC) [18] | fold change (FC) [19] | IC50 [20] |
| --- | --- | --- | --- | --- | --- | --- | --- | --- | --- | --- | --- | --- | --- | --- | --- | --- | --- | --- | --- | --- |
| CCCCCCCCNC(=O)[C@@H](NC(=O)c1cccs1)[C@@H](C)O | 32.1 µM | Active | 60.9 µM | 72.5 µM | Active | Active | Active | Active | 91.9 µM |  |  |  |  |  |  |  |  |  |  |  |
| CCCCCCCCCCCCCCNC(=O)[C@@H](NS(=O)(=O)c1ccc(C)cc1)[C@@H](C)O | 12 µM |  | 10.9 µM | 12.9 µM |  |  |  |  | 19.2 µM | 1 | Active | 2.32 U/L | 0.94 | Active | 0.88 | 1.06 | 15.2 µM | 0.73 | 0.67 | 10.9 µM |
| CCCCCCCCCCCCCCNC(=O)[C@@H](NS(=O)(=O)c1ccc2ccccc2c1)[C@@H](C)O | 19.6 µM |  | 10.2 µM | 12.2 µM |  |  |  |  | 11.1 µM | 1.14 | Active | 2.63 U/L | 0.93 | Active | 1.05 | 1.21 | 9.36 µM | 1.08 | 0.55 | 11.4 µM |
| CCCCCCCCNC(=O)[C@@H](NC(=O)c1cc2ccccc2o1)[C@@H](C)O | 52.7 µM | Active | 40.8 µM | 47.2 µM | Active | Active | Active | Active | 66.5 µM |  |  |  |  |  |  |  | 200 µM |  |  | 81.3 µM |
| CCCCCCCCCCCCNC(=O)[C@@H](NC(=O)c1ccccc1)[C@@H](C)O | 41.2 µM | Active | 75.5 µM | 36.6 µM | Active | Active | Active | Active | 63.9 µM |  |  |  |  |  |  |  | 200 µM |  |  |  |
| CCCCCCCCCCCCCCNC(=O)[C@@H](NC(=O)c1cc2ccccc2n1C)[C@@H](C)O | 13.7 µM |  | 25.7 µM | 25.7 µM |  |  |  |  | 26.5 µM |  |  |  |  | Active |  |  | 21.5 µM |  |  | 34.5 µM |
| CCCCCCCCCCCCCCNC(=O)[C@@H](NC(=O)Cc1c[nH]c2ccccc12)[C@@H](C)O | 15.5 µM |  | 11.5 µM | 6.81 µM |  |  |  |  | 4.8 µM | 0.86 | Active | 2.44 U/L | 0.06 | Active | 1.32 | 1.03 | 22 µM | 1.46 | 0.47 | 21.1 µM |
| CCCCCCCCCCCCNC(=O)[C@@H](NC(=O)c1nccc2ccccc12)[C@@H](C)O | 62.8 µM | Active | 51.9 µM | 50.5 µM | Active | Active | Active | Active | 56.6 µM |  |  |  |  |  |  |  | 65.8 µM |  |  | 65.7 µM |
| CCCCCCCCCCCCCCNC(=O)[C@@H](N)[C@@H](C)O | 14.6 µM |  | 11 µM | 10.7 µM |  |  |  |  | 11 µM | 1.29 | Active | 2.98 U/L | 0.15 |  | 0.82 | 1.22 | 18.7 µM | 0.68 | 0.34 |  |
| CCCCCCCCCCCCNC(=O)[C@@H](NC(=O)c1ccco1)[C@@H](C)O | 92.4 µM | Active | 93.5 µM | 67.5 µM | Active | Active | Active | Active | 64.3 µM |  |  |  |  |  |  |  | 87.5 µM |  |  |  |
| CCCCCCCCCCCCNC(=O)[C@@H](NC(=O)c1cccs1)[C@@H](C)O | 16.6 µM |  | 23.3 µM | 30.4 µM |  |  |  |  | 23.9 µM |  |  |  |  |  |  |  | 29.2 µM |  |  | 30.1 µM |
| C/C=C/C=C/C(=O)N[C@H](C(=O)NCCCCCCCCCCCCCCCCCC)[C@@H](C)O | 187 µM |  | > 200 µM | 79.6 µM |  |  |  |  | > 200 µM |  |  |  |  |  |  |  | 200 µM |  |  | 284 µM |
| CCCCCCCCCCCCNC(=O)[C@@H](NC(=O)c1cc2ccccc2o1)[C@@H](C)O | 20 µM |  | 10.5 µM | 20.9 µM |  |  |  |  | 12.8 µM |  |  |  |  |  |  |  | 21.3 µM |  |  | 22.9 µM |
| CCCCCCCCCCCCCCCCCCNC(=O)[C@@H](NC(=O)c1ccco1)[C@@H](C)O | 19.9 µM |  | 52.6 µM | 21.4 µM |  |  |  |  | 13.3 µM |  |  |  |  |  |  |  | > 200 µM |  |  | 42.3 µM |
| C/C=C/C=C/C(=O)N[C@H](C(=O)NCCCCCCCC)[C@@H](C)O | 58.2 µM | Active | 40.4 µM |  | Active | Active | Active | Active |  |  |  |  |  |  |  |  | 200 µM |  |  |  |
| CCCCCCCCCCCCCCCCCCNC(=O)[C@@H](NC(=O)c1nccc2ccccc12)[C@@H](C)O | 44.1 µM | Active | 49.1 µM | 30.8 µM | Active | Active | Active | Active | 51.2 µM |  |  |  |  |  |  |  |  |  |  | 96.9 µM |
